Results published in ChEMBL document CHEMBL2086239, “Synthesis and biological evaluation of combretastatin-amidobenzothiazole conjugates as potential anticancer agents” (Eur J Med Chem, 2012).
One block for each compound: values may come before it. The source made the active and inactive calls. The calls are words filed in the database; no cut-off is given here.

Columns and labels:
Assay type in all cases: functional
NCI-H522 = test: Growth inhibition of human NCI-H522 cells after 48 hrs by SRB assay; details: NCI-H522, 48 h
Summary of the method: (§1)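 NCI 60-cell-line screen: after preliminary screening, tested at five dose concentrations on 59 human tumour lines covering leukemia, lung, colon, CNS, melanoma, ovarian, renal, prostate and breast.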

MCF7 [1] = test: Cytotoxicity against human MCF7 cells after 48 hrs assessed as inhibition of cell growth at 10 uM after 48 hrs by SRB assay relative to control; details: MCF7, 48 h, read-out: GI
Summary of the method: (§2)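 SRB protein assay in DMEM with 10% FBS at 37 °C, 5% CO2, 100% relative humidity. Cells seeded in 96-well plates, incubated 24 h, then exposed to drug at 10 µM for 48 h and processed per standard protocol. Absorbance read at 560 nm; growth percentage calculated for test wells relative to control wells.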

SW-620 = test: Growth inhibition of human SW620 cells after 48 hrs by SRB assay
Summary of the method: (§3)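 NCI 60-cell-line panel, five-dose testing after preliminary screen; sulforhodamine B protein assay in DMEM with 10% FBS, 37 °C, 5% CO2, 100% humidity. Cells seeded and incubated 24 h before compound addition, then exposed 48 h. Absorbance read at 560 nm; growth percentage relative to control wells; GI50 taken as concentration giving 50% growth inhibition.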

HCT-15 = test: Growth inhibition of human HCT15 cells after 48 hrs by SRB assay; details: HCT-15, 48 h; summary of the method: as §1
NCI-H23 = test: Growth inhibition of human NCI-H23 cells after 48 hrs by SRB assay; details: NCI-H23, 48 h; summary of the method: as §1
NCI-H322M = test: Growth inhibition of human NCI-H322M cells after 48 hrs by SRB assay; summary of the method: as §1
EKVX = test: Growth inhibition of human EKVX cells after 48 hrs by SRB assay; summary of the method: as §1
CAKI-1 = test: Growth inhibition of human Caki1 cells after 48 hrs by SRB assay; details: CAKI-1, 48 h; summary of the method: as §1
THP-1 = test: Cytotoxicity against human THP1 cells after 48 hrs assessed as inhibition of cell growth at 10 uM after 48 hrs by SRB assay relative to control; details: THP-1, 48 h, read-out: GI; summary of the method: as §2
MDA-MB-231 = test: Growth inhibition of human MDA-MB-231 cells after 48 hrs by SRB assay; details: MDA-MB-231, 48 h; summary of the method: as §1
OVCAR-4 = test: Growth inhibition of human OVCAR4 cells after 48 hrs by SRB assay; details: OVCAR-4, 48 h; summary of the method: as §1
COLO 205 [2] = test: Cytotoxicity against human COLO205 cells after 48 hrs assessed as inhibition of cell growth at 10 uM after 48 hrs by SRB assay relative to control; details: COLO 205, 48 h, read-out: GI; summary of the method: as §2
KM12 = test: Growth inhibition of human KM12 cells after 48 hrs by SRB assay; details: KM12, 48 h; summary of the method: as §1
SK-MEL-5 = test: Growth inhibition of human SK-MEL-5 cells after 48 hrs by SRB assay; details: SK-MEL-5, 48 h; summary of the method: as §3
NCI-H460 = test: Growth inhibition of human NCI-H460 cells after 48 hrs by SRB assay; details: NCI-H460, 48 h; summary of the method: as §1
MDA-MB-435 = test: Growth inhibition of human MDA-MB-435 cells after 48 hrs by SRB assay; details: MDA-MB-435, 48 h; summary of the method: as §1
IGROV-1 = test: Growth inhibition of human IGROV1 cells after 48 hrs by SRB assay; details: IGROV-1, 48 h; summary of the method: as §1
Malme-3M = test: Growth inhibition of human MALME-3M cells after 48 hrs by SRB assay; summary of the method: as §1
IMR-32 = test: Cytotoxicity against human IMR32 cells after 48 hrs assessed as inhibition of cell growth at 10 uM after 48 hrs by SRB assay relative to control; details: IMR-32, 48 h, read-out: GI; summary of the method: as §2
MOLT-4 = test: Growth inhibition of human MOLT4 cells after 48 hrs by SRB assay; details: MOLT-4, 48 h; summary of the method: as §1
HOP-62 = test: Growth inhibition of human HOP62 cells after 48 hrs by SRB assay; details: HOP-62, 48 h; summary of the method: as §1
NCI-H226 = test: Growth inhibition of human NCI-H226 cells after 48 hrs by SRB assay; details: NCI-H226, 48 h; summary of the method: as §1
SR = test: Growth inhibition of human SR cells after 48 hrs by SRB assay; summary of the method: as §3
RXF 393 = test: Growth inhibition of human RXF393 cells after 48 hrs by SRB assay; details: RXF 393, 48 h; summary of the method: as §1
UACC-257 = test: Growth inhibition of human UACC257 cells after 48 hrs by SRB assay; details: UACC-257, 48 h; summary of the method: as §3
UO-31 = test: Growth inhibition of human UO31 cells after 48 hrs by SRB assay; details: UO-31, 48 h; summary of the method: as §3
COLO 205 [3] = test: Growth inhibition of human COLO205 cells after 48 hrs by SRB assay; details: COLO 205, 48 h; summary of the method: as §1
Hs-578T = test: Growth inhibition of human Hs578T cells after 48 hrs by SRB assay; summary of the method: as §1
ACHN = test: Growth inhibition of human ACHN cells after 48 hrs by SRB assay; summary of the method: as §1
NCI/ADR-RES = test: Growth inhibition of human NCI/ADR-RES cells after 48 hrs by SRB assay; summary of the method: as §1
SN12C = test: Growth inhibition of human SN12C cells after 48 hrs by SRB assay; summary of the method: as §3
BT-549 = test: Growth inhibition of human BT549 cells after 48 hrs by SRB assay; details: BT-549, 48 h; summary of the method: as §1
SNB-75 = test: Growth inhibition of human SNB75 cells after 48 hrs by SRB assay; details: SNB-75, 48 h; summary of the method: as §3
OVCAR-3 = test: Growth inhibition of human OVCAR3 cells after 48 hrs by SRB assay; details: OVCAR-3, 48 h; summary of the method: as §1
MCF7 [4] = test: Cell cycle arrest in human MCF7 cells assessed as accumulation at S phase at 4 uM after 24 hrs by FACS analysis (reference value: 6.79%)
HCT-116 = test: Growth inhibition of human HCT116 cells after 48 hrs by SRB assay; details: HCT-116, 48 h; summary of the method: as §1
MCF7 [5] = test: Cell cycle arrest in human MCF7 cells assessed as accumulation at G1 phase at 4 uM after 24 hrs by FACS analysis (reference value: 58.33%)
MCF7 [6] = test: Cell cycle arrest in human MCF7 cells assessed as accumulation at G2/M phase at 4 uM after 24 hrs by FACS analysis (reference value: 34.88%)
CCRF-CEM = test: Growth inhibition of human CCRF-CEM cells after 48 hrs by SRB assay; summary of the method: as §1
SK-MEL-2 = test: Growth inhibition of human SK-MEL-2 cells after 48 hrs by SRB assay; details: SK-MEL-2, 48 h; summary of the method: as §3
T47D = test: Growth inhibition of human T47D cells after 48 hrs by SRB assay; summary of the method: as §3
UACC-62 = test: Growth inhibition of human UACC62 cells after 48 hrs by SRB assay; details: UACC-62, 48 h; summary of the method: as §3

- GI50 (NCI-H522): 2.28 µM
- GI50 (SW-620; SW-620, 48 h): 4.7 µM
- GI50 (HCT-15): 2.8 µM
- GI50 (NCI-H23): 2.53 µM
- GI50 (NCI-H322M): 6.74 µM
- GI50 (MDA-MB-231): 5.45 µM
- GI50 (OVCAR-4): 2.64 µM
- GI50 (SK-MEL-5): 1.97 µM
- GI50 (NCI-H460): 3.36 µM
- GI50 (MDA-MB-435): 2.13 µM
- GI50 (MOLT-4): 2.11 µM
- GI50 (NCI-H226): 2.75 µM
- GI50 (COLO 205 [3]): 4.4 µM
- GI50 (ACHN): 3.12 µM
- GI50 (BT-549): 3.05 µM
- GI50 (OVCAR-3): 6.32 µM
- GI50 (HCT-116): 3.57 µM
- GI50 (CCRF-CEM): 3.41 µM
- GI50 (SK-MEL-2): 3.15 µM
- GI50 (T47D): 9.41 µM
SMILES: COc1ccc(/C=C\c2cc(OC)c(OC)c(OC)c2)cc1OCC(=O)Nc1ccc2nc(C)sc2c1
- inhibition of growth at 10 µM (MCF7 [1]): 52%
- GI50 (EKVX): 4.05 µM
- GI50 (CAKI-1): 2.19 µM
- inhibition of growth at 10 µM (THP-1): 59%
- inhibition of growth at 10 µM (COLO 205 [2]): 17%
- GI50 (KM12): 3.79 µM
- GI50 (IGROV-1): 3.72 µM
- GI50 (Malme-3M): 2.84 µM
- inhibition of growth at 10 µM (IMR-32): 62%
- GI50 (HOP-62): 3.09 µM
- GI50 (SR): 2.93 µM
- GI50 (RXF 393): 5.06 µM
- GI50 (UACC-257): 1.73 µM
- GI50 (UO-31): 2.41 µM
- GI50 (Hs-578T): 4.32 µM
- GI50 (NCI/ADR-RES): 2.36 µM
- GI50 (SN12C): 3.53 µM
- GI50 (SNB-75): 1.55 µM
- Activity (MCF7 [4]): 7.71%
- Activity (MCF7 [5]): 55.2%
- Activity (MCF7 [6]): 37.09%
- GI50 (UACC-62): 2.19 µM

SMILES: COc1ccc(/C=C\c2cc(OC)c(OC)c(OC)c2)cc1OCC(=O)Nc1nc2ccc(F)cc2s1
- GI50 (NCI-H522): 2.92 µM
- inhibition of growth at 10 µM (MCF7 [1]): 56%
- GI50 (SW-620): inactive
- GI50 (HCT-15): 8.19 µM
- GI50 (NCI-H23): 4.26 µM
- GI50 (NCI-H322M): inactive
- GI50 (EKVX): 5.72 µM
- GI50 (CAKI-1): 2.78 µM
- inhibition of growth at 10 µM (THP-1): 54%
- GI50 (MDA-MB-231): 9.34 µM
- GI50 (OVCAR-4): 7.3 µM
- inhibition of growth at 10 µM (COLO 205 [2]): 50%
- GI50 (KM12): 4.78 µM
- GI50 (SK-MEL-5): 1.76 µM
- GI50 (NCI-H460): 4.36 µM
- GI50 (MDA-MB-435): 0.33 µM
- GI50 (IGROV-1): 4.17 µM
- GI50 (Malme-3M): 5.22 µM
- inhibition of growth at 10 µM (IMR-32): 77%
- GI50 (MOLT-4): 3.07 µM
- GI50 (HOP-62): 5.7 µM
- GI50 (NCI-H226): 5.6 µM
- GI50 (SR): 2.19 µM
- GI50 (RXF 393): 6.29 µM
- GI50 (UACC-257): 8.69 µM
- GI50 (UO-31): 2.56 µM
- GI50 (COLO 205 [3]): 7.78 µM
- GI50 (Hs-578T): inactive
- GI50 (ACHN): 3.33 µM
- GI50 (NCI/ADR-RES): 2.55 µM
- GI50 (SN12C): 4.61 µM
- GI50 (BT-549): 16.7 µM
- GI50 (SNB-75): 4.39 µM
- GI50 (OVCAR-3): 9.99 µM
- Activity (MCF7 [4]): 13.64%
- GI50 (HCT-116): 4.48 µM
- Activity (MCF7 [5]): 44.28%
- Activity (MCF7 [6]): 42.08%
- GI50 (CCRF-CEM): 3.7 µM
- GI50 (SK-MEL-2): 8.46 µM
- GI50 (T47D): 3.39 µM
- GI50 (UACC-62): 4.05 µM
